Assays:
[1] = system: primary meningioma cells; details: read-out: IC50, primary meningioma cells; cited from earlier work
[2] = Stability in whole blood kept on ice; format: in vitro ADME
[3] = day one, cited from earlier work
[4] = Pilot 2 intra‐tumoral AR‐42 concentration by LC‐MS/MS; format: in vivo, human
Method in brief: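 The oral test compound was given at 40 mg three times weekly for 3 weeks before resection. Each VS was divided into peripheral capsule and center, and samples were frozen quickly. Drug was measured by LC-MS/MS against a standard curve of known concentrations, as the mean of three runs. Tumor:plasma ratio = capsule or center concentration ÷ pre-anesthesia plasma concentration.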

[5] = system: patients with advanced solid tumors; details: cited from earlier work
[6] = system: Ben‐Men‐1 xenograft; details: cited from earlier work
[7] = system: VS and meningioma cells; details: cited from earlier work
[8] = system: patients with multiple myeloma, and T‐ and B‐cell lymphomas; details: three times weekly for 3 weeks of a 28‐day cycle; cited from earlier work
[9] = system: patients with sporadic VS or meningioma; assay: Pilot 2 safety and tolerability; format: in vivo, human
Method in brief: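 Phase 0 pre-surgical study: 40 mg of the test compound orally three times weekly for 3 weeks before planned VS/meningioma resection. Adults >18 y had ECOG 0-1, normal organ and marrow function, and could swallow capsules. Excluded were pregnancy, malabsorption, chronic corticosteroids, prolonged QT, active infection, and concurrent antineoplastic therapy or radiotherapy.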

[10] = Patient # 2.7 (meningioma), 40 mg

**Q.** With `CC(C)[C@H](C(=O)Nc1ccc(C(=O)NO)cc1)c1ccccc1` [AR‐42] as the compound, how does the IC50 [1] read?
**A.** 1500 nM

**Q.** And the “Time stable in blood kept on ice” value [2]?
**A.** more than 4 hours

**Q.** And the “Mean maximal plasma concentration” value ([3]; 60 mg dose)?
**A.** 1.48 (±0.38) μM

**Q.** And the Maximum plasma concentration ([3]; Patient 1.7, 80 mg dose)?
**A.** 3.25 µM

**Q.** And the “Concentration in meningioma capsule” value ([4]; 40 mg)?
**A.** 5300 nM

**Q.** What about the “Concentration in meningioma tumor center” value ([4]; 40 mg) of the same compound?
**A.** 1800 nM

**Q.** And the “Concentrations of AR‐42 in VS” value ([4]; 40 mg)?
**A.** 230 to 620 nM

**Q.** What about the “Concentration in tumors, Capsule” value ([4]; Patient # 2.1 (VS), 40 mg) of the same compound?
**A.** 624.2 nM

**Q.** What about the “Concentration in tumors, Center” value ([4]; Patient # 2.1 (VS), 40 mg) of the same compound?
**A.** 577.0 nM

**Q.** And the “Concentration in tumors, Capsule” value ([4]; Patient # 2.2 (VS), 40 mg)?
**A.** 429.4 nM

**Q.** And the “Concentration in tumors, Center” value ([4]; Patient # 2.2 (VS), 40 mg)?
**A.** 586.6 nM

**Q.** What about the “Concentration in tumors, Capsule” value ([4]; Patient # 2.4 (VS), 40 mg) of the same compound?
**A.** 230.6 nM

**Q.** What about the “Concentration in tumors, Center” value ([4]; Patient # 2.4 (VS), 40 mg) of the same compound?
**A.** 289.0 nM

**Q.** What about the “Concentration in tumors, Capsule” value ([4]; Patient # 2.6 (VS), 40 mg) of the same compound?
**A.** 16.2 nM

**Q.** What about the “Concentration in tumors, Center” value ([4]; Patient # 2.6 (VS), 40 mg) of the same compound?
**A.** 7.1 nM

**Q.** What about the “Concentration in tumors, Capsule” value [4, 10] of the same compound?
**A.** 5296.6 nM

**Q.** What about the “Concentration in tumors, Center” value [4, 10] of the same compound?
**A.** 1766.2 nM

**Q.** And the “Meningioma (subject 2.7) AR‐42 level higher than the VS” value ([4]; WHO grade I meningioma)?
**A.** 10 fold

**Q.** And the “AR‐42 concentrations in tumors compared with plasma” value ([4]; all tumors, Pilot 2, 40 mg)?
**A.** higher

**Q.** What about the “Dose‐limiting toxicities (DLTs)” value ([5]; 30, 60 or 80 mg orally) of the same compound?
**A.** grade 3 thrombocytopenia and grade 4 psychosis

**Q.** What about the “Median progression‐free survival” value ([5]; NF2 and non‐NF2 meningioma subset, RECIST, 95% CI: 1.9—not reached) of the same compound?
**A.** 9.1 months

**Q.** And the “Most common treatment‐related adverse events” value [5]?
**A.** cytopenias, fatigue, and nausea

**Q.** And the “Recommended phase II dose” value ([5]; daily, three times weekly for 3 weeks of a 28‐day cycle)?
**A.** 60 mg

**Q.** What about the Meningioma tumor volumes [6] of the same compound?
**A.** markedly diminished meningioma tumor volumes

**Q.** And the “Tumor return after treatment” value ([6]; followed 6 months post‐treatment)?
**A.** tumors did not return

**Q.** What about the Apoptosis [7] of the same compound?
**A.** triggered apoptosis

**Q.** And the Cell cycle effect [7]?
**A.** induced cell‐cycle arrest at G2/M

**Q.** And the “p‐AKT levels” value [7]?
**A.** decreased p‐AKT levels

**Q.** What about the “Maximum tolerated dose (MTD)” value [8] of the same compound?
**A.** 40 mg

**Q.** What about the “Arrhythmias or QT changes” value ([9]; Pilot 2, 40 mg) of the same compound?
**A.** no arrhythmias or QT changes

**Q.** And the “Grade 3 or 4 toxicities” value ([9]; Pilot 2, 3 weeks at 40 mg)?
**A.** no grade 3 or 4 toxicities

From publication PMC8513424 (Laryngoscope Investigative Otolaryngology, 2021)
